ASAP1 inh: ASAP1 ArfGAP inhibition; Q9ULH1; ASAP1-stimulated ARF1 GTP hydrolysis, GDP FP detection; inhibition, % at 16.5 µM; 0.19% of 360,000 active; AID 624377; in the data active = inhibition above about 25%;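 note: 0% = vehicle with enzyme and substrate and 100% = no enzyme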
Target sequence (Q9ULH1 325-724 limits assumed): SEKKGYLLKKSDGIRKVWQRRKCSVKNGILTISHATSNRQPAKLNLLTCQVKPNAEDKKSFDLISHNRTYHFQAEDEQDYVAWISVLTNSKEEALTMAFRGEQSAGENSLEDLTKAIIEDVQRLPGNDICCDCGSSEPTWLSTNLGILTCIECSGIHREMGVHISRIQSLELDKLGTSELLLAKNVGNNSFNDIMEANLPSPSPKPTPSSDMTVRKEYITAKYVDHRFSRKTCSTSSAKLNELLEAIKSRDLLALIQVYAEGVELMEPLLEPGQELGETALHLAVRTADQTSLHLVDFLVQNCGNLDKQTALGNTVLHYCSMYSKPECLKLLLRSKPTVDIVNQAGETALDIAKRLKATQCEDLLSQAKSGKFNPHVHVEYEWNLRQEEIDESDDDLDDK
PHOSPHO1 block: PHOSPHO1 (human) inhibition; 1.1% of 290,000 active; inhibition, % at 13.3 µM; Q8TCT1; recombinant PHOSPHO1, absorbance phosphatase assay; in the data active = inhibition above about 60%
Calb FLC: C. albicans growth modulation with fluconazole. growth inhibition, % (test concentration not listed). C. albicans CaCi-2 + fluconazole, Alamar Blue growth, 48 h. AID 1979. 0.57% of 300,000 active;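 active = growth inhibition above about 58% in most replicates, limit read from the data, passing the limit was not always enough; inconclusive = exactly half the replicates above a set limit; inactive = most replicates below a set limit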;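 note: all wells also contain fluconazole at 8 µg/ml as a sub-toxic cotreatment; 0% = median of DMSO wells and 100% = median of geldanamycin control wells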
IMP-1 inhibitor: blocks Pseudomonas aeruginosa IMP-1 metallo-beta-lactamase | purified IMP-1, nitrocefin hydrolysis, epi-absorbance fluorescence | 0.45% of 290,000 active | AID 1556 | inhibition, % at 5.6 µM;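 active = inhibition above the mean plus 3 SD of all compounds in the same screening run, cut at about 4.5% in these data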;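 note: 0% = IMP-1 with DMSO and 100% = DMSO wells lacking enzyme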
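System – purified recombinant IMP-1 beta-lactamase · Input – IMP-1 dispensed at 0.2 nM · Timing – 15 min preincubation plus 25 min reaction at 25 °C · Signal – Epi-absorbance fluorescence, 480 nm excitation, 530 nm emission · Measure – percent IMP-1 inhibition derived from blank-referenced optical density · Controls – Enzyme-plus-DMSO low control, enzyme-free DMSO high control · Replication – singlicate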
VIM-2 inh: inhibitors of Pseudomonas aeruginosa VIM-2 metallo-beta-lactamase | 0.89% of 290,000 active | AID 1527 | purified VIM-2, nitrocefin hydrolysis, epi-absorbance fluorescence | inhibition, % at 5.6 µM;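 active = inhibition above the mean of all tested compounds plus 3 SD, cutoff set per screening run, cut at about 7.5% in these data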;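 note: red hydrolysis product quenches plate fluorescence so inhibitors raise well fluorescence; 0% = enzyme with DMSO and 100% = DMSO without enzyme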
ARFGAP1 inh: inhibitors of rat ARFGAP1. Q62848. Arfgap1-stimulated ARF1 GTP hydrolysis, GDP FP detection. inhibition, % at 16.5 µM. 0.26% of 360,000 active. AID 651572;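 active = inhibition above a per-plate limit, mean inhibition of low control wells plus 3 SD, cut at about 25% in these data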;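 note: 0% = DMSO wells with enzyme and 100% = wells lacking Arfgap1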
Target sequence (Q62848 1-136 limits assumed): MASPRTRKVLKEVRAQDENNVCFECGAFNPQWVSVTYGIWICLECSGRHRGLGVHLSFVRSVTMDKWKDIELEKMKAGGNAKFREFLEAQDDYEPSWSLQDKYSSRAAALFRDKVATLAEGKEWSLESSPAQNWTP
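Material – truncated rat Arfgap1 GAP domain · Buffer or medium – HEPES-based buffer, pH 7.5 · Reagent – human ARF1(Δ1-17)-GTP substrate · Dosing – 16.5 µM single point, 1.26% DMSO · Schedule – GTP hydrolysis reaction 2 h at 25 °C · Technique – GDP detection by fluorescence polarization · Benchmarks – No-Arfgap1 wells (100%) versus DMSO full-reaction wells (0%) · Repeats – single replicate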
Numbers without * were called inactive; u = inconclusive; x = not tested or not shown. A selection: hits, their analogues and other compounds. The true share with any hit is near 2.6%.

SMILES	ASAP1 inh	PHOSPHO1 block	Calb FLC	IMP-1 inhibitor	VIM-2 inh	ARFGAP1 inh
CC(=O)Nc1cc(-c2cccnc2)cn2c(-c3cccc(C(F)(F)F)c3)cnc12	-11	x	x	x	x	-12
COC(=O)c1cc(NCc2ccccc2F)ccc1N1CCOCC1	-9	16	5	15*	-2	-4
O=C(CC(c1ccccc1)c1ccccc1)N1CCN(c2ccccn2)CC1	-21	66*	17	0	0	-8
CN(C)/C=N/c1nc(Sc2ccc(C(F)(F)F)cc2[N+](=O)[O-])n[nH]1	-10	36	-3	-4	-1	-13
CCCCCn1c2c(c(=N)c3ccccc31)CCC2	-26	15	-4	0	1	-5
Cc1ccc(/C=N/NC(=O)c2c(C)nc3ccc(Cl)cn23)cc1	8	x	x	x	x	6
O=C(OC1CCCCC1)c1ccc2c(c1)C1C=CCC1C(C(=O)O)N2 (configuration not stated)	x	83*	x	-2	-3	x
CN(C)c1ccc(N=Cc2ccco2)cc1	x	23	x	-3	-4	x
CCSc1nc(NCCN(C)C)c2c3c(sc2n1)COC(C)(CC)C3 (configuration not stated)	14	-13	-13	-3	8.5*	2
Cc1nn(-c2ccccc2)c2sc(-c3nnc(SCC(=O)O)o3)cc12	-4	52	9	-3	2	-17
COc1ccc(S(=O)(=O)NN=C2CCCCC2)cc1	-7	74*	-16	0	-5	-6
CC1(C(=O)Nc2cccc(OC(F)(F)F)c2)Cc2c(-c3ccc4c(c3)OCO4)ccnc2O1 (configuration not stated)	-13	x	x	x	x	16
CSc1c2c(nc3ncnn13)CCC2	-7	15	u	-3	-3	-5
COC(=O)C1=C(C)N(Cc2ccccc2C(F)(F)F)C(=NCc2cc(OC)c(OC)c(OC)c2)NC1c1cccc(C(F)(F)F)c1 (configuration not stated)	6	x	x	x	x	-2
O=c1[nH]c(C(Cl)Cl)nc2sc3c(c12)CCN(Cc1ccccc1)C3	-8	-17	2	11*	3	7
CCc1nnc(NC(=O)CSc2nnc(CSc3nc(C)cc(C)n3)n2CC)s1	x	x	x	-4	-4	x
Cn1cnnc1SCC(=O)N1N=C2/C(=C/c3ccco3)CCCC2C1c1ccco1 (configuration not stated)	-2	80*	-2	-2	-3	6
CCOc1ccc(NC(=O)NNC(=O)c2cc3ccccc3cc2O)cc1	13	24	86*	-2	-3	-8
CSc1nc(C=Nc2ccccc2Cl)c(O)n1Cc1cccc(Cl)c1	-2	88*	2	-1	3	0
COc1ccc(/C=C(/NC(=O)c2ccc(C)cc2)C(=O)NCc2ccncc2)cc1	-6	70*	2	-2	-2	1
CCCOc1ccc(C(=O)NNC(=S)NC(=O)c2ccco2)cc1	-3	-65	78*	-5	-4	-4
O=c1oc2cc(OCc3ccc([N+](=O)[O-])cc3)ccc2c2c1CCCC2	9	22	-14	-3	-1	5
Cn1cc(CCOCc2ccc(Br)cc2)c2ccccc21	-9	x	x	x	x	9
N#CC1=C(N)Oc2c(ccc3ccccc23)C1c1cccs1 (configuration not stated)	x	93*	3	-3	-1	x
COc1cc(OC)c2cc(C(=O)N/N=C/c3ccccc3O)[nH]c2c1	-4	18	81*	-3	-5	-3
SMILES	ASAP1 inh	PHOSPHO1 block	Calb FLC	IMP-1 inhibitor	VIM-2 inh	ARFGAP1 inh
CN(c1ccc(C(=O)NCc2ccccn2)cc1)S(=O)(=O)c1ccc(Cl)cc1	-6	61*	9	-3	-3	1
O=[N+]([O-])c1cccc(/C=N/Nc2nc(C(Cl)(Cl)Cl)nc3ccccc23)c1	-2	-1	-2	-4	-4	14
O=C(O)c1cccc2c1C(=O)c1cccc3snc-2c13	-1	-15	20	-2	8.3*	5
CC(C)Cn1c(-c2csc3ccccc23)n[nH]c1=S	6	106*	4	-2	1	-1
C/C(=N\NC(=O)CSCc1ccccc1Cl)c1cc(O)ccc1O	3	-11	95*	-2	-3	14
Cc1cccc(C2c3[nH]c4ccccc4c3CCN2C(=O)c2cc(CC(C)C)nc(C)n2)n1 (configuration not stated)	0	7	18	-4	-2	-9
CCc1c(-c2ccccc2F)ncn1CCc1ccccc1OC	2	x	x	x	x	-1
Cc1ccc(CNC(=O)CN2NS(=O)(=O)c3ccccc3C2=O)cc1	-2	x	x	x	x	-8
COc1ccc(/C=C(\NC(=O)c2ccccc2)C(=O)N/N=C/c2ccncc2)cc1	-12	65*	-3	-2	-1	-2
O=C(CSc1ccc(C(F)(F)F)cc1[N+](=O)[O-])Nc1ccccc1	31*	50	-7	0	-5	18
COc1cc2c(cc1OC)[C@@H](NC(=O)c1ccncc1)[C@H](C)[C@H]2c1ccccc1	10	x	x	x	x	4
COc1ccc(N2CCN(S(=O)(=O)CCNC(=O)c3ccco3)CC2)cc1	14	x	10	x	x	8
CC1(C(=O)NCc2ccco2)Cc2c(-c3ccccc3)ccnc2O1 (configuration not stated)	-7	x	x	x	x	5
CCN(CC)CCn1c(=S)[nH]c2ccc(Cl)cc2c1=O	-4	78*	-18	-3	-4	11
Fc1ccc(C2=Nn3c(nnc3-c3ccco3)SC2)cc1	-2	-10	-2	-1	4	5
Cn1c(N2CCOCC2)c(/C=N/OC(=O)c2ccc(F)cc2)c2ccccc21	18	6	94*	-2	-4	-16
COc1cccc(C2CC(=O)N3CN(c4ccccc4F)CSC3=C2C#N)c1 (configuration not stated)	5	29	2	-1	-1	-3
CN(C)c1ncnc2c1ncn2[C@H]1CN(CCN2CCOCC2)C[C@@H](CO)O1	10	x	x	x	x	0
O=C(O)c1ccc(Nc2cnc3ccccc3n2)cc1	4	36	95*	-1	-2	6
c1coc(Cn2c(SCc3nc4ccccc4[nH]3)nnc2-c2cccs2)c1	-6	92*	-5	-1	3	2
CCCn1nc(C(=O)OCC(=O)c2c(N)n(C)c(=O)n(C)c2=O)c2ccccc2c1=O	9	24	19	-3	11*	5

Compound activity (PubChem BioAssay)
